Measurements from different studies.
Antigen peptide transporter 1/Antigen peptide transporter 2: Antigen peptide transporter 1/Antigen peptide transporter 2 (Homo sapiens, UniProt Q03518+Q03519)
CP: CP (Tobacco mosaic virus, UniProt P69687)
Cnr1: Cannabinoid receptor 1 (Cnr1, Rattus norvegicus, UniProt P20272)

C[C@H](N)C(=O)N[C@@H](CCCNC(=N)N)C(=O)N[C@@H](C)C(=O)N[C@@H](C)C(=O)N[C@@H](C)C(=O)N[C@@H](C)C(=O)N[C@@H](C)C(=O)N[C@@H](C)C(=O)N[C@@H](CCCCN)C(=O)O — IC50 (Antigen peptide transporter 1/Antigen peptide transporter 2; ligand displacement): 7 µM
CC[C@H](C)[C@H](NC(=O)[C@H](CC(C)C)NC(=O)[C@@H](N)CO)C(=O)NCC(=O)N[C@@H](CCCCN)C(=O)N[C@H](C(N)=O)C(C)C — EC50 (Proteinase-activated receptor 2 (F2RL1, Homo sapiens, UniProt P55085); calcium signal; agonist): 5.8 µM
C[C@H](NC(=O)[C@H](CCC(=O)O)NC(=O)[C@@H](NC(=O)[C@H](CO)NC(=O)[C@H](CCCCN)NC(=O)[C@H](CCC(N)=O)NC(=O)[C@H](Cc1ccc(O)cc1)NC(=O)[C@H](CCCNC(=N)N)NC(=O)[C@@H](N)CCCNC(=N)N)[C@@H](C)O)C(=O)O — IC50 (Antigen peptide transporter 1/Antigen peptide transporter 2; ligand displacement): 0.7 µM
COc1c(-c2ccccc2)oc2c(ccc3occc32)c1=O — IC50 (Cyclin-dependent kinase 7, with cyclin H (CDK7, Homo sapiens, UniProt P50613); enzyme activity; inhibitor; ADP detection): > 100 µM
NC(=O)c1ncn([C@@H]2O[C@H](CO)[C@@H](O)[C@H]2O)n1 — Kd (CP; binding; MST): 120 µM
CNCC(=O)N[C@@H](CO)C(=O)N[C@H]1[C@H](O)[C@@H](O)[C@H](n2ccc(N)nc2=O)O[C@@H]1C(N)=O — Kd (CP; binding; MST): 9.2 µM
CC(C)C[C@H](NC(=O)[C@H](CCC(=O)O)NC(=O)[C@@H](NC(=O)[C@H](CO)NC(=O)[C@H](CCCCN)NC(=O)[C@H](CCC(N)=O)NC(=O)[C@H](Cc1ccc(O)cc1)NC(=O)[C@H](CCCNC(=N)N)NC(=O)[C@H](CCCNC(=N)N)NC(=O)[C@H](C)N)[C@@H](C)O)C(=O)N[C@@H](C)C(=O)O — IC50 (Antigen peptide transporter 1/Antigen peptide transporter 2; ligand displacement): 2.6 µM
O=C(/C=C/c1cccc(S(=O)(=O)Nc2ccccc2)c1)NO — Kd (Protein deacetylase HDAC6 (HDAC6, Homo sapiens, UniProt Q9UBN7); cell-free assay): 0.52 µM
CCCCCn1c2ccccc2c2cc(CN3CCCCC3)ccc21 — Ki (Cnr1; ligand displacement; radioligand; cell membranes): ~0.1 µM
COc1ccc2cccc(C(CO)CNC(=O)CF)c2c1 (stereo not shown) — EC50 (Melatonin receptor type 1B (MTNR1B, Homo sapiens, UniProt P49286); β-arrestin recruitment; agonist): 0.00269 µM
CC[C@H](C)[C@H](NC(=O)[C@H](CCCNC(=N)N)NC(=O)[C@H](C)N)C(=O)N[C@@H](CC(=O)O)C(=O)N[C@@H](CCCCN)C(=O)N1CCC[C@H]1C(=O)N[C@H](C(=O)N[C@@H](CC(C)C)C(=O)N[C@@H](C)C(=O)O)[C@@H](C)CC — IC50 (Antigen peptide transporter 1/Antigen peptide transporter 2; ligand displacement): 0.5 µM
CCCCCn1c2ccccc2c2cc(C(=O)NCC3CCN(CC(=O)NC(C)(C)C)CC3)ccc21 — Ki (Cnr1; ligand displacement; radioligand): > 5 µM
C/C(N)=N\C(=N/S(=O)(=O)c1ccc(C(F)(F)F)cc1)N1C[C@H](c2ccccc2)C(c2ccc(Cl)cc2)=N1 — Ki (Cnr1; ligand displacement; radioligand; cell membranes): 0.008 µM
